From ChEMBL document CHEMBL1949592, “Synthesis and antiviral activity of 2'-deoxy-2'-fluoro-2'-C-methyl-7-deazapurine nucleosides, their phosphoramidate prodrugs and 5'-triphosphates” (Bioorg Med Chem Lett, 2011)

Experiments:
PBMC = experiment: Cytotoxicity against human PBMC after 6 days by trypan blue exclusion method; assay type: cell-based; conditions: 144 h
Huh-7 [1] = experiment: Metabolic stability in human HuH7 cells assessed as 5'-monophosphate level at 50 uM after 4 hrs by LC-MS/MS analysis; assay type: ADME, cell-based; conditions: huh-7, 4 h
Summary of the method: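 Huh-7 cells were exposed to the parent nucleoside or its phosphoramidate prodrug, each separately at 50 μM, at 37 °C for 4 h, then washed with phosphate-buffered saline before intracellular analysis.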

Huh-7 [2] = experiment: Cytotoxicity against human HuH7 cells assessed as reduction of 50% rRNA level after 96 hrs; assay type: cell-based; conditions: huh-7, 96 h
Summary of the method: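 Huh-7 cells carrying the HCV replicon were exposed to compound for 96 h. Toxicity was read as a fall in cellular rRNA.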

[3] = tested on: Human immunodeficiency virus 1; experiment: Antiviral activity against HIV1 LAV1 infected in PHA-stimulated human PBMC assessed as reduction in RT activity after 6 days by micromethod-based beta scintillation counting; assay type: functional, organism-based; conditions: Human immunodeficiency virus 1, LAV1, 144 h
CCRF-CEM = experiment: Cytotoxicity against human CEM cells after 6 days by trypan blue exclusion method; assay type: cell-based; conditions: 144 h
Vero = experiment: Cytotoxicity against african green monkey Vero cells after 3 days by hemocytometer analysis; assay type: cell-based; conditions: Chlorocebus sabaeus, 72 h
Hepatitis C virus = experiment: Antiviral activity against Hepatitis C virus infected in human HuH7 cells assessed as decrease in viral RNA level after 96 hrs by RT-PCR; assay type: functional, organism-based, Hepacivirus hominis; conditions: Huh-7, 96 h
Huh-7 [4] = experiment: Metabolic stability in human HuH7 cells assessed as diphosphate level at 50 uM after 4 hrs by LC-MS/MS analysis; assay type: ADME, cell-based; conditions: huh-7, 4 h
Summary of the method: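 For the cellular pharmacology study, Huh-7 cells were incubated separately with the nucleoside or its phosphoramidate prodrug at 50 μM for 4 h at 37 °C, then washed with phosphate-buffered saline before analysis of intracellular metabolites.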

[5] = Inhibition of Hepatitis C virus wild-type NS5B Cdelta 21 RNA dependent RNA polymerase expressed in Escherichia coli BL21(DE3); set-up: species or system Hepacivirus hominis
Hepacivirus hominis = experiment: Fold resistance, ratio of HCV NS5B Cdelta 21 RNA dependent RNA polymerase S282T mutant to IC50 for IC50 for HCV wild type NS5B Cdelta 21 RNA dependent RNA polymerase
[6] = biological target: RNA-directed RNA polymerase (Hepacivirus hominis, UniProt O39930, S282T); experiment: Inhibition of Hepatitis C virus NS5B Cdelta 21 RNA dependent RNA polymerase S282T mutant expressed in Escherichia coli BL21(DE3)
RNA-directed RNA polymerase, sequence (O39930 entry or part of it S282T): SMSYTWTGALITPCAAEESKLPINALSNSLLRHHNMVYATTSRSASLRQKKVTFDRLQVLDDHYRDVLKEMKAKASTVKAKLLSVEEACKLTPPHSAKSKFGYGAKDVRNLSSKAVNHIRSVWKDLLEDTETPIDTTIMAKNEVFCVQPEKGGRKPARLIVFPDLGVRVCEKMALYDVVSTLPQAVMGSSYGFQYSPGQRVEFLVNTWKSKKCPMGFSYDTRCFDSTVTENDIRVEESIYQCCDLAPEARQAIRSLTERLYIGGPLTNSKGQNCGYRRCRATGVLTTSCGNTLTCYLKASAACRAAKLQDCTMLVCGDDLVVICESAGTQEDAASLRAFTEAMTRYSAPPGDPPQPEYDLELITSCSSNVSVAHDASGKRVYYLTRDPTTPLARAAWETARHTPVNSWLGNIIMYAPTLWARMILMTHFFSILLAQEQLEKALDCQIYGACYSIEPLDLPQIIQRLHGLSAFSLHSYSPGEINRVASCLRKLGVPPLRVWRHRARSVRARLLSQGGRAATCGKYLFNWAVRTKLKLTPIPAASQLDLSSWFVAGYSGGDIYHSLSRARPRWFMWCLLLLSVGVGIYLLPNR

SMILES	IC50 (PBMC) [µM]	Stability (Huh-7 [1])	CC50 (Huh-7 [2]) [µM]	EC50 [3] [µM]	IC50 (CCRF-CEM) [µM]	IC50 (Vero) [µM]	EC50 (Hepatitis C virus) [µM]	EC90 (Hepatitis C virus) [µM]	Stability (Huh-7 [4])	IC50 [5] [µM]	Ratio IC50 (Hepacivirus hominis)	IC50 [6] [µM]	EC90 [3] [µM]
C[C@@]1(F)[C@H](O)[C@@H](CO)O[C@H]1n1ccc2c(N)nc(N)nc21	> 100	Stable	> 10	> 100	> 100	> 100	> 10	> 10	Stable	–	–	–	–
COP(=O)(OC)OP(=O)(OC)OP(=O)(OC)OC[C@H]1O[C@@H](n2cc(F)c3c(N)ncnc32)[C@](C)(F)[C@@H]1O (stereo partly drawn)	–	–	–	–	–	–	–	–	–	4	1.5	6	–
COP(=O)(OC)OP(=O)(OC)OP(=O)(OC)OC[C@H]1O[C@@H](n2ccc3c(N)ncnc32)[C@](C)(F)[C@@H]1O (stereo partly drawn)	–	–	–	–	–	–	–	–	–	–	1	15	–
CCOC(=O)[C@H](C)NP(=O)(OC[C@H]1O[C@@H](n2ccc3c(N)nc(N)nc32)[C@](C)(F)[C@@H]1O)Oc1ccccc1 (stereo partly drawn)	> 100	Unstable	> 10	88	> 100	> 100	> 10	> 10	–	–	–	–	> 100
